From PubChem BioAssay
Active and inactive are the calls of the source. Unless noted, no stated cut-off is given here; in the data, active means inhibition above about 30%; inactive means the rest.

What was measured:
[1] = Her2 expression decrease, cell viability multiplex – SKBR3 breast tumor cells, AlphaScreen, ATP viability, primary screen (AID 461;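 active means Her2 level under about 52% in both replicate screens, with viability over 70% of control, limit read from the data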;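 on Her2 level: lower value means less Her2 protein in the cells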;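 on viability: percent of carrier control wells set as 100% viability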); settings: SKBR3 Her2 protein level, 18-24 h, measured here: SKBR3 viability, ATP luminescence, at 10 µM
[2] = biological target: Receptor tyrosine-protein kinase erbB-2 (Homo sapiens) (UniProt P04626); test: as above; settings: 18-24 h, at 10 µM, stronger effect = lower value
[3] = reduced viability of SK-BR-3 breast cancer cells – cell-based, 24 h, human, pilot screen (AID 572;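 active means viability at or below 10% of carrier control in both of two separate runs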;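 further: compound exposure lasted between 18 and 24 h rather than exactly 24 h; 100% = carrier-treated control wells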); settings: SK-BR-3 viability, CellTiter-Glo luminescence, at 10 µM, stronger effect = lower value
[4] = HUVEC growth inhibition – cell-based, human, primary screen (AID 575;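 active means viability at or below 30% in both replicate assays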;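 further: 100% = median of untreated cell wells with 0.1% DMSO on each plate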); settings: HUVEC proliferation, CellTiter-Glo luminescence, 72 h; at 10 µM; stronger effect = lower value
How it was run: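 Test system: primary human umbilical vein endothelial cells; medium: endothelial basal medium with 2% FBS plus growth supplements; dosing: 10 µM compound only; times: 72 h treatment at 37 °C; signal: CTG luminescence; read-out: % viability relative to median vehicle-well signal on each plate; control set: vehicle and MePR control wells; plate: 384-well, collagen-coated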

[5] = H69AR cell proliferation blockers – human, duplicate replicates, primary screen (AID 580;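 active means viability at or under a set limit in both replicates, limit being median viability minus 3 SD, cut at about 48% in these data, passing the limit was not always enough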;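 further: 100% = mean luminescence of untreated wells and 0% = no signal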); settings: H69AR lung tumor cells viability, ATP luminescence, 72 h; at 10 µM; stronger effect = lower value
[6] = MRP1 drug-resistance reversers in H69AR cells – cell-based, doxorubicin co-treatment, pilot screen (AID 601;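 active means viability loss from added drug above about 55%, and viability with drug at most 40%, in both replicates, limit read from the data, passing the limit was not always enough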); settings: CellTiter-Glo, 72 h, at 10 µM; for differential viability (reversal): stronger effect = higher value
[7] = yeast transport mutant growth inhibition pilot in 384-well plates, post-Golgi transport modulator project (AID 636; in the data active means inhibition above about 31%); settings: absorbance 615 nm, about 18 h, stronger effect = higher value
[8] = growth suppression of yeast trafficking mutant, preliminary HTS, modulators of trafficking downstream of Golgi apparatus project, 1536-format plate, OD 615 nm (AID 637); settings: yeast transport mutant growth, absorbance 615 nm, 18 h; stronger effect = higher value
[9] = H69AR cells + 2 uM doxorubicin, measured here: viability with 2 uM doxorubicin, stronger effect = lower value
[10] = H69AR cells, compound alone cytotoxicity

Chain of Receptor tyrosine-protein kinase erbB-2 (Homo sapiens) (P04626 whole entry, looked up): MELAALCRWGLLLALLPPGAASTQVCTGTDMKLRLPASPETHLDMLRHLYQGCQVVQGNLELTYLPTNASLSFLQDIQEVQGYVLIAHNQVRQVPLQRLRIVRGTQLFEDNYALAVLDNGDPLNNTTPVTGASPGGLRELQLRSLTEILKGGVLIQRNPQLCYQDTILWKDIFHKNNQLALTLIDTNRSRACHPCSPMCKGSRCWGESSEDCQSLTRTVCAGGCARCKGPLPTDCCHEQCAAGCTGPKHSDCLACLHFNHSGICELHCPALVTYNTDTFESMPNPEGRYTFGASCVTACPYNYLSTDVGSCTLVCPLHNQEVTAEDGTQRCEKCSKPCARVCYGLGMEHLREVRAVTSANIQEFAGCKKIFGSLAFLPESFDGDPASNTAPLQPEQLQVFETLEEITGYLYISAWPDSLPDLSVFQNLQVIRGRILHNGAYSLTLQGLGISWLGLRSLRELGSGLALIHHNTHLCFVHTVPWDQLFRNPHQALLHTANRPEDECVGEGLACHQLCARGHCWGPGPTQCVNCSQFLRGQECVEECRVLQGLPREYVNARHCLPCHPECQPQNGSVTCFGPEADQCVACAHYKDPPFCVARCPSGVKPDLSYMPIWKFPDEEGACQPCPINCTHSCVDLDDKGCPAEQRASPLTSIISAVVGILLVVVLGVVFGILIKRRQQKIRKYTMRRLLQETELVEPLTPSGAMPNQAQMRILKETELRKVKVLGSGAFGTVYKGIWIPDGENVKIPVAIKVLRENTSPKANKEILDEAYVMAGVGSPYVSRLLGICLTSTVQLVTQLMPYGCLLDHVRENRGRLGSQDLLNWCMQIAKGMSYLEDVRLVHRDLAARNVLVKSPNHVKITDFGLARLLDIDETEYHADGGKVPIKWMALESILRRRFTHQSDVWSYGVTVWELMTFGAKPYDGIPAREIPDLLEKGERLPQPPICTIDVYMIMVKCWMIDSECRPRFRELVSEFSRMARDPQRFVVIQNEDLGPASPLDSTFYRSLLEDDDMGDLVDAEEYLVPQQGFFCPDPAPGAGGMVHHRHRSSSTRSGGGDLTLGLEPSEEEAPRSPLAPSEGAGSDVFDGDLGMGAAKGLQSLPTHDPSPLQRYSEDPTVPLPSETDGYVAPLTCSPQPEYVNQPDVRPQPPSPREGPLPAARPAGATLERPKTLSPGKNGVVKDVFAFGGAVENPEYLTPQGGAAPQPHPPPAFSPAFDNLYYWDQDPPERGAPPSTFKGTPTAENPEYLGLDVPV

Row | Compound | viability [1] | Her2 level [2] | viability [3] | viability [4] | viability [5] | differential viability (reversal) ([6]; H69AR cells + 2 uM doxorubicin) | viability [6, 9] | viability [6, 10] | inhibition [7] | inhibition [8]
1 | O=C(OCC(=O)N1CCCCCC1)c1cccs1 | 99% | 95.5% (inactive) | 99% (inactive) | 103% (inactive) | 106% (inactive) | 9.71% (inactive) | 96.7% | 106% | -0.67% (inactive) | 1.77% (inactive)
2 | CCCCn1cnc2c(cnn2-c2ccc(Cl)cc2)c1=O | 94.5% | 87% (inactive) | 94.5% (inactive) | 99.4% (inactive) | 86.1% (inactive) | -1.77% (inactive) | 87.9% | 86.1% | -3.55% (inactive) | 2.91% (inactive)
3 | COc1cccc(OC)c1C(=O)Nc1cccc(C(C)=O)c1 | 103% | 99% (inactive) | 103% (inactive) | 98.8% (inactive) | 98.7% (inactive) | 6.47% (inactive) | 92.2% | 98.7% | -6.27% (inactive) | 0.48% (inactive)
4 | COc1ccccc1CNC(=O)C1CCCN(S(=O)(=O)c2cnc[nH]2)C1 (stereo not given) | 94% | 102% (inactive) | 94% (inactive) | 105% (inactive) | 109% (inactive) | 16.7% (inactive) | 92.3% | 109% | 1.47% (inactive) | -0.98% (inactive)
5 | CCC(=O)Nc1c(C#N)c2nc3ccccc3nc2n1-c1ccccc1C | 95% | 82.5% (inactive) | 95% (inactive) | 99.2% (inactive) | 87.5% (inactive) | -3.52% (inactive) | 91% | 87.5% | -5.2% (inactive) | 8.85% (inactive)
6 | N#CCCCCn1c(-c2cncs2)nc2ccccc21 | 93.5% | 126% (inactive) | 93.5% (inactive) | 84.2% (inactive) | 93.8% (inactive) | 13.5% (inactive) | 80.3% | 93.8% | -5% (inactive) | -5.33% (inactive)
7 | COc1ccc(C(=O)N2CCN(S(=O)(=O)c3cc(Cl)ccc3OC)CC2)cc1 | 108% | 100% (inactive) | 108% (inactive) | 95.6% (inactive) | 103% (inactive) | 1.29% (inactive) | 102% | 103% | -2.37% (inactive) | 8.33% (inactive)
8 | CCC(=O)OCCn1c(=O)c2cc3c(=O)n(CCOC(=O)CC)c(=O)c3cc2c1=O | 99% | 135% (inactive) | 99% (inactive) | 98.3% (inactive) | 87.2% (inactive) | -3.94% (inactive) | 91.1% | 87.2% | 4.55% (inactive) | -4.83% (inactive)
9 | COC(=O)c1c(-c2cccs2)csc1NC(=O)CN1CCOCC1 | 103% | 98.5% (inactive) | 103% (inactive) | 86.6% (inactive) | 82.1% (inactive) | 0.685% (inactive) | 81.4% | 82.1% | -0.13% (inactive) | -1.13% (inactive)
10 | Cc1ccc(NC(=O)C2CCCN2C(=O)Oc2ccccc2)cc1 (stereo not given) | 90.5% | 94.5% (inactive) | 90.5% (inactive) | 107% (inactive) | 91.5% (inactive) | -0.415% (inactive) | 91.9% | 91.5% | -6.4% (inactive) | -1.64% (inactive)
11 | Cc1ccc(NC2c3ncccc3C(=O)N2C2CCCCC2)cc1C (stereo not given) | 98.5% | 94.5% (inactive) | 98.5% (inactive) | 91.7% (inactive) | 92.7% (inactive) | -4.25% (inactive) | 97% | 92.7% | -3.78% (inactive) | 11.5% (inactive)
12 | COc1ccc(OC)c(NC(=O)CCN2CCC(C)CC2)c1 | 112% | 120% (inactive) | 112% (inactive) | 78.3% (inactive) | 92.4% (inactive) | -0.63% (inactive) | 93.1% | 92.4% | 4.86% (inactive) | 22.4% (inactive)
13 | COc1ccc(N(CC(=O)N2CCN(Cc3ccc4c(c3)OCO4)CC2)S(C)(=O)=O)cc1OC | 106% | 89.5% (inactive) | 106% (inactive) | 108% (inactive) | 96.2% (inactive) | 9.96% (inactive) | 86.2% | 96.2% | -8.67% (inactive) | -2.58% (inactive)
14 | COc1cccc(C2C(C(=O)c3cc4ccccc4o3)=C(O)C(=O)N2CCN(C)C)c1OC (stereo not given) | 104% | 94.5% (inactive) | 104% (inactive) | 96.8% (inactive) | 100% (inactive) | 4.93% (inactive) | 95.4% | 100% | -3.87% (inactive) | 11.3% (inactive)
15 | C=CCOc1nc2c(c(=O)n(C)c(=O)n2C)n1C | 96.5% | 100% (inactive) | 96.5% (inactive) | 90.9% (inactive) | 94.4% (inactive) | 12.4% (inactive) | 82% | 94.4% | -3.25% (inactive) | 1.33% (inactive)
16 | O=C(O)c1cc2nc(-c3ccc(F)cc3)cc(C(F)(F)F)n2n1 | 94% | 118% (inactive) | 94% (inactive) | 82% (inactive) | 93.2% (inactive) | 4% (inactive) | 89.2% | 93.2% | -2.24% (inactive) | -1% (inactive)
17 | O=C(NCc1cccnc1)c1ccc2c(c1)OCO2 | 74% | 102% (inactive) | 74% (inactive) | 105% (inactive) | 89.7% (inactive) | -16.9% (inactive) | 107% | 89.7% | -1.35% (inactive) | -9.18% (inactive)
18 | Cc1cc(C)cc(NS(=O)(=O)c2ccc3[nH]cc(C(=O)NCc4ccco4)c(=O)c3c2)c1 | 97% | 87% (inactive) | 97% (inactive) | 19% (active) | 41.1% (active) | -35.9% (inactive) | 77% | 41.1% | -5.39% (inactive) | 1.45% (inactive)
19 | O=C(c1cc2ccccc2oc1=O)N1CCSC1c1ccco1 (stereo not given) | 100% | 93.5% (inactive) | 100% (inactive) | 97.5% (inactive) | 91.5% (inactive) | 6.19% (inactive) | 85.3% | 91.5% | -8.4% (inactive) | 5.74% (inactive)
20 | Fc1ccccc1-c1nc(-c2ccccc2)no1 | 85.5% | 69% (inactive) | 85.5% (inactive) | 81.4% (inactive) | 111% (inactive) | 19.6% (inactive) | 90.9% | 111% | 1.05% (inactive) | -3.87% (inactive)
21 | CCN(CC)CCCC1(CN)OCCc2ccccc21 (stereo not given) | 98.5% | 88.5% (inactive) | 98.5% (inactive) | 93.3% (inactive) | 83.8% (inactive) | -18.9% (inactive) | 103% | 83.8% | -0.39% (inactive) | 23.8% (inactive)
22 | CCOC(=O)Nc1ccc2c(CN3C(=O)NC4(CCCC4)C3=O)cc(=O)oc2c1 | 89.5% | 92.5% (inactive) | 89.5% (inactive) | 89.2% (inactive) | 88.3% (inactive) | -1.09% (inactive) | 89.4% | 88.3% | -6.58% (inactive) | -0.16% (inactive)
23 | O=C(COc1nnnc2ccccc12)N1CCCc2ccccc21 | 97% | 87% (inactive) | 97% (inactive) | 98.2% (inactive) | 98.3% (inactive) | 0.405% (inactive) | 97.9% | 98.3% | -4.8% (inactive) | 6.07% (inactive)
24 | O=S(=O)(c1cccc2nsnc12)N1CCN(c2ncccn2)CC1 | 87% | 96% (inactive) | 87% (inactive) | 105% (inactive) | 86.9% (inactive) | -7.98% (inactive) | 94.9% | 86.9% | -7.16% (inactive) | 3.61% (inactive)
25 | FC(F)(F)c1cc(-c2ccco2)nc(N2CCOCC2)n1 | 86% | 80.5% (inactive) | 86% (inactive) | 69.1% (inactive) | 92.4% (inactive) | 18.6% (inactive) | 73.8% | 92.4% | -6.93% (inactive) | 7.21% (inactive)
26 | CCOc1ccccc1N(C(=O)Cn1nnnc1-c1ccc(C)o1)C(CC)C(=O)NC(C)(C)C (stereo not given) | 88.5% | 105% (inactive) | 88.5% (inactive) | 120% (inactive) | 88.5% (inactive) | -14.7% (inactive) | 103% | 88.5% | 1.51% (inactive) | 4.6% (inactive)
27 | CCOC(=O)CN1CC23C=CC(O2)C(C(=O)NC2CCCC2)C3C1=O (stereo not given) | 86.5% | 84% (inactive) | 86.5% (inactive) | 106% (inactive) | 98.2% (inactive) | 10.6% (inactive) | 87.6% | 98.2% | -0.64% (inactive) | 4.33% (inactive)
28 | c1ccc2c(c1)sc1nnnn12 | 94.5% | 81% (inactive) | 94.5% (inactive) | 79.9% (inactive) | 86.6% (inactive) | -13.7% (inactive) | 100% | 86.6% | -5.07% (inactive) | 1.97% (inactive)
29 | COC(=O)c1cccc(NC(=O)Cc2coc3cc(OC)ccc23)c1 | 102% | 96.5% (inactive) | 102% (inactive) | 87.1% (inactive) | 94.2% (inactive) | 15.6% (inactive) | 78.6% | 94.2% | 3.51% (inactive) | -6.19% (inactive)
